According to ChEMBL document CHEMBL1153963, “Phenanthrene-based tylophorine-1 (PBT-1) inhibits lung cancer cell growth through the Akt and NF-kappaB pathways” (J Med Chem, 2009):
In brackets after ≈: the same amount, converted by molar mass.

Tests used:
CL1-0 [1] = test: Effect on IRAK1 gene expression in human CL1-0 cells assessed as change in gene expression at 0.5 ug/mL after 24 hrs by DNA microarray relative to control; format: functional
In short: (§1)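 Total RNA from CL1-0 cells treated 24 h with 0.5 µg/mL drug or untreated; mRNA isolated and run on human DNA microarrays; genes with statistically significant twofold change versus control reported as fold change, mean ± SD.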

CL1-0 [2] = test: Effect on PRKACA gene expression in human CL1-0 cells assessed as change in gene expression by RT-PCR relative to control; format: functional
In short: (§2)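 Real-time quantitative RT-PCR on CL1-0 RNA to validate microarray changes, SYBR Green chemistry with gene-specific primers, GAPDH as internal control; fold change versus untreated control reported as mean ± SD.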

CL1-0 [3] = test: Induction of apoptosis in human CL1-0 cells at 0.75 ug/mL after 24 hrs by propidium iodide and annexin V staining; format: functional
In short: (§3)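 CL1-0 cells treated with increasing concentrations for 24 h, resuspended in Annexin-binding buffer, stained with Alexa Fluor 488 Annexin V and PI for 15 min at room temperature, analyzed by flow cytometry; single-stain controls set apoptotic and necrotic windows.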

CL1-0 [4] = test: Effect on TNFRSF10B gene expression in human CL1-0 cells assessed as change in gene expression at 0.5 ug/mL after 24 hrs by DNA microarray relative to control; format: functional
In short: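 Total RNA extracted from treated or untreated CL1-0 cells, mRNA isolated, hybridized to human DNA microarray; genes scored by statistically significant twofold expression difference versus untreated control; fold change given as mean ± SD.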

[5] = Cytotoxicity against human CL1-0 cells assessed as growth inhibition after 48 hrs by MTS assay; format: functional, cell-based
In short: (§4)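 Cells seeded in four replicates at 2×10^3 per well in complete RPMI 1640 with drug (0, 0.1, 0.25, 0.5, 0.75 µg/mL in the cell-line panel), 48 h at 37 °C, 5% CO2. Viability read by MTS reagent, absorbance at 490 nm, expressed as percent of untreated control; IC50 taken as concentration giving 50% growth inhibition.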

CL1-0 [6] = test: Effect on AKT3 gene expression in human CL1-0 cells assessed as change in gene expression at 0.5 ug/mL after 24 hrs by DNA microarray relative to control; format: functional; in short: as §1
CL1-0 [7] = test: Induction of apoptosis in human CL1-0 cells at 0.25 ug/mL after 24 hrs by propidium iodide and annexin V staining; format: functional; in short: as §3
CL1-0 [8] = test: Induction of apoptosis in human CL1-0 cells at 0.5 ug/mL after 24 hrs by propidium iodide and annexin V staining; format: functional; in short: as §3
CL1-0 [9] = test: Effect on IRAK1 gene expression in human CL1-0 cells assessed as change in gene expression by RT-PCR relative to control; format: functional; in short: as §2
CL1-0 [10] = test: Effect on PDK1 gene expression in human CL1-0 cells assessed as change in gene expression by RT-PCR relative to control; format: functional; in short: as §2
PC-9 = test: Cytotoxicity against human PC9 cells assessed as growth inhibition after 48 hrs by MTS assay; format: functional, cell-based; conditions: PC-9, 48 h; in short: as §4
CL1-0 [11] = test: Effect on CFLAR gene expression in human CL1-0 cells assessed as change in gene expression by RT-PCR relative to control; format: functional; in short: as §2
NCI-H460 = test: Cytotoxicity against human H460 cells assessed as growth inhibition after 48 hrs by MTS assay; format: functional, cell-based; conditions: NCI-H460, 48 h; in short: as §4
CL1-0 [12] = test: Effect on PPP3CA gene expression in human CL1-0 cells assessed as change in gene expression by RT-PCR relative to control; format: functional; in short: as §2
CL1-0 [13] = test: Effect on BCL2L1 gene expression in human CL1-0 cells assessed as change in gene expression at 0.5 ug/mL after 24 hrs by DNA microarray relative to control; format: functional; in short: as §1
CL1-0 [14] = test: Effect on CFLAR gene expression in human CL1-0 cells assessed as change in gene expression at 0.5 ug/mL after 24 hrs by DNA microarray relative to control; format: functional; in short: as §1
CL1-0 [15] = test: Effect on PRKACA gene expression in human CL1-0 cells assessed as change in gene expression at 0.5 ug/mL after 24 hrs by DNA microarray relative to control; format: functional; in short: as §1
CL1-0 [16] = test: Effect on PPP3CA gene expression in human CL1-0 cells assessed as change in gene expression at 0.5 ug/mL after 24 hrs by DNA microarray relative to control; format: functional; in short: as §1
[17] = Cytotoxicity against human CL1-5 cells assessed as growth inhibition after 48 hrs by MTS assay; format: functional, cell-based; conditions: CL1-5, 48 h; in short: as §4
CL1-0 [18] = test: Effect on NFKB1A gene expression in human CL1-0 cells assessed as change in gene expression at 0.5 ug/mL after 24 hrs by DNA microarray relative to control; format: functional; in short: as §1
CL1-0 [19] = test: Effect on TNFRSF10B gene expression in human CL1-0 cells assessed as change in gene expression by RT-PCR relative to control; format: functional
In short: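 Microarray hits validated by real-time quantitative RT-PCR with SYBR Green chemistry and gene-specific primers; GAPDH used as internal control; fold change versus untreated control as mean ± SD.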

CL1-0 [20] = test: Effect on BCL2L1 gene expression in human CL1-0 cells assessed as change in gene expression by RT-PCR relative to control; format: functional; in short: as §2
CL1-0 [21] = test: Effect on MAP3K14 gene expression in human CL1-0 cells assessed as change in gene expression at 0.5 ug/mL after 24 hrs by DNA microarray relative to control; format: functional; in short: as §1
CL1-0 [22] = test: Effect on AKT3 gene expression in human CL1-0 cells assessed as change in gene expression by RT-PCR relative to control; format: functional; in short: as §2
CL1-0 [23] = test: Effect on NFKB1A gene expression in human CL1-0 cells assessed as change in gene expression by RT-PCR relative to control; format: functional; in short: as §2
CL1-0 [24] = test: Effect on PDK1 gene expression in human CL1-0 cells assessed as change in gene expression at 0.5 ug/mL after 24 hrs by DNA microarray relative to control; format: functional; in short: as §1
CL1-0 [25] = test: Effect on PIK3CD gene expression in human CL1-0 cells assessed as change in gene expression by RT-PCR relative to control; format: functional; in short: as §2
CL1-0 [26] = test: Effect on PIK3CD gene expression in human CL1-0 cells assessed as change in gene expression at 0.5 ug/mL after 24 hrs by DNA microarray relative to control; format: functional; in short: as §1
CL1-0 [27] = test: Effect on MAP3K14 gene expression in human CL1-0 cells assessed as change in gene expression by RT-PCR relative to control; format: functional; in short: as §2
A549 = test: Cytotoxicity against human A549 cells assessed as growth inhibition after 48 hrs by MTS assay; format: functional, cell-based; conditions: A549, 48 h; in short: as §4
[28] = Homo sapiens, CL1-0, 48 h, read-out: IC50

## COc1ccc2c(CN3CCC(CO)CC3)cc3cc4c(cc3c2c1)OCO4
CL1-0 [1]
  fold change (FC): 2.1
CL1-0 [2]
  fold change (FC): 1.39
CL1-0 [3]
  Activity: 11.03%
CL1-0 [4]
  fold change (FC): 2.53
[5]; [28]
  IC50: 0.81 µg/mL (≈ 2.13 µM)
[5]; cl1-0
  IC50: Dose-dependent effect
CL1-0 [6]
  fold change (FC): 0.48
CL1-0 [7]
  Activity: 5.96%
CL1-0 [8]
  Activity: 9.56%
CL1-0 [9]
  fold change (FC): 2.23
CL1-0 [10]
  fold change (FC): 0.56
PC-9
  IC50: 0.2 µg/mL (≈ 0.527 µM)
CL1-0 [11]
  fold change (FC): 2.8
NCI-H460
  IC50: 0.2 µg/mL (≈ 0.527 µM)
CL1-0 [12]
  fold change (FC): 5.31
CL1-0 [13]
  fold change (FC): 2.7
CL1-0 [14]
  fold change (FC): 3.01
CL1-0 [15]
  fold change (FC): 5.38
CL1-0 [16]
  fold change (FC): 2.53
[17]
  IC50: 0.2 µg/mL (≈ 0.527 µM)
CL1-0 [18]
  fold change (FC): 2.23
CL1-0 [19]
  fold change (FC): 1.71
CL1-0 [20]
  fold change (FC): 1.83
CL1-0 [21]
  fold change (FC): 2.25
CL1-0 [22]
  fold change (FC): 1.61
CL1-0 [23]
  fold change (FC): 6.8
CL1-0 [24]
  fold change (FC): 0.26
CL1-0 [25]
  fold change (FC): 1.69
CL1-0 [26]
  fold change (FC): 2.03
CL1-0 [27]
  fold change (FC): 2.94
A549
  IC50: 0.2 µg/mL (≈ 0.527 µM)

## COc1ccc2c(CN3CCN(CCO)CC3)cc3cc4c(cc3c2c1)OCO4
[5]; [28]
  IC50: > 2 µg/mL

## COc1ccc2c(CN3CCC(CCO)CC3)cc3cc4c(cc3c2c1)OCO4
[5]; [28]
  IC50: 0.37 µg/mL (≈ 0.94 µM)
[5]; cl1-0
  IC50: Dose-dependent effect

## COc1ccc2c(CN3CCN(c4ccc(Cl)cc4)CC3)cc3cc4c(cc3c2c1)OCO4
[5]; [28]
  IC50: > 2 µg/mL

## COc1ccc2c(CNCCCCCCO)cc3cc4c(cc3c2c1)OCO4
[5]; [28]
  IC50: > 2 µg/mL

## COc1ccc2c(CN3CCN(c4ccc(O)cc4)CC3)cc3cc4c(cc3c2c1)OCO4
[5]; [28]
  IC50: > 2 µg/mL

## COc1ccc2c(CN3CCC(CO)CC3)cc3cc4c(cc3c2c1)OCO4.Cl
[5]; [28]
  IC50: 0.44 µg/mL
[5]; cl1-0
  IC50: Dose-dependent effect

## COc1ccc2c(CNCCCCCC(=O)O)cc3cc4c(cc3c2c1)OCO4
[5]; [28]
  IC50: > 2 µg/mL

## COc1ccc2c(CN3CCC(CCO)CC3)cc3cc4c(cc3c2c1)OCO4.Cl
[5]; [28]
  IC50: 0.46 µg/mL
[5]; cl1-0
  IC50: Dose-dependent effect

## COc1ccc2c(CN3CCC(C(=O)O)CC3)cc3cc4c(cc3c2c1)OCO4
[5]; [28]
  IC50: > 2 µg/mL
